Data on 30 molecules can be found in ChEMBL document CHEMBL3271987, “Novel pyrazolo, isoxazolo, and thiazolo steroidal systems and model analogs containing dimethyoxylaryl (or dihydroxylaryl) groups and derivatives. Synthesis, spectral properties, and biological activity” (1976).

Assay [1] relates to Bacillus subtilis. The assay can be described thus: Antibacterial activity against Bacillus subtilis at 91 ug/ml measured up to 24 hrs by spectrophotometry. In kind it is functional, organism-based. The gist of the method:
(§1)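 Compound suspended in water with 0.1% Me2SO and added to tube cultures of the bacterium growing on glucose minimal medium, to a maximum final concentration of 91 μg/ml. Growth followed by periodic absorbance readings at 540 nm over 24 hr of incubation. Complete inhibition scored at concentration limits of 1 and 91 μg/ml.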

In assay [2] the test system is Pseudomonas fluorescens. Put plainly: Antibacterial activity against Pseudomonas fluorescens at 91 ug/ml measured up to 24 hrs by spectrophotometry. The class given is functional, organism-based. The gist of the method: as §1
Assay [3] concerns KB. Put plainly: Growth inhibition of human KB cells at 150 ug/ml after 7 days by microscopy. In kind it is functional, cell-based.
The test system of assay [4] is KB. Put plainly: Growth inhibition of human KB cells at 25 ug/ml after 7 days by microscopy.
The test system of assay [5] is KB. The assay can be described thus: Growth inhibition of human KB cells at 25 to 100 ug/ml after 7 days by microscopy. The class given is functional, cell-based.
In assay [6] the test system is Staphylococcus aureus. Put plainly: Antibacterial activity against Staphylococcus aureus clinical isolate at 91 ug/ml measured up to 24 hrs by spectrophotometry. In kind it is functional, organism-based. The gist of the method: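 A recent clinical isolate was grown in tube cultures of nutrient broth. Compound was suspended in water containing 0.1% Me2SO and added to a maximum final concentration of 91 μg/ml. Absorbance at 540 nm was read periodically during 24 hr of incubation.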

Assay [7] deals with KB. Put plainly: Growth inhibition of human KB cells at < 25 ug/ml after 7 days by microscopy. The class given is functional.
The subject of assay [8] is KB. Put plainly: Growth inhibition of human KB cells at 10 ug/ml after 7 days by microscopy. The conditions noted are these: 168 h, read-out: GI. The class given is functional.
For assay [9], the system named is KB. The assay can be described thus: Growth inhibition of human KB cells at 12 ug/ml after 7 days by microscopy. In kind it is functional, cell-based.
In assay [10] the test system is L1210. The assay can be described thus: Antitumor activity against mouse L1210 cells allografted in BDF1 mouse assessed as increase in life span at 0.2 mg, ip qd for 5 days relative to control. In kind it is functional. An outline of the steps: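 Female BDF1 mice, 35 days old, ten per group, given 1 × 10⁶ viable L1210 cells ip on day 0. Treatment on days 1–5 was 0.2 mg per injection ip, once daily (1 mg total), suspended in saline with 0.05% carboxymethylcellulose. Controls received carrier only. Readout was the ratio of mean survival time (days) of treated to control mice (T/C).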

The subject of assay [11] is KB. Put plainly: Growth inhibition of human KB cells at 25 ug/ml after 7 days by microscopy. The class given is functional. The following applies: 168 h, read-out: GI.
Assay [12] relates to KB. Put plainly: Growth inhibition of human KB cells at 50 ug/ml after 7 days by microscopy. The conditions noted are these: 168 h, read-out: GI. In kind it is functional.

Active and inactive are the calls of the source. The calls are words filed in the database; no cut-off is given here.

On to `COc1ccc2c3c(ccc2c1)-c1c(cnn1[C@H]1O[C@H](CO)[C@@H](O)[C@H](O)[C@H]1O)CC3`, for which the “growth inhibition (GI)” value in [1] and in assay [2] was “inactive” in each case.
Turning to `COc1cc2c(cc1OC)-c1nc(N)sc1CC2`, the “growth inhibition (GI)” value in assay [3] and in assay [1] was “Active” in each case. The “growth inhibition (GI)” value in assay [4] is given as 50%. The “growth inhibition (GI)” value in [2] is “inactive”.
On to `COc1ccc2c(c1)CCc1cnn(-c3ccccc3)c1-2`, for which the “growth inhibition (GI)” value in assay [1] is “Active”. Moreover, the “growth inhibition (GI)” value in assay [2] is “inactive”.
For `COc1cc2ccc3c(c2cc1OC)CCc1cn[nH]c1-3`, the “growth inhibition (GI)” value in [5] and in [2] was “inactive” throughout. In assay [1], the “growth inhibition (GI)” value was “Active”.
With `COc1ccc2c(c1)CCc1cnn([C@H]3O[C@H](COC(C)=O)[C@@H](OC(C)=O)[C@H](OC(C)=O)[C@H]3OC(C)=O)c1-2`, the “growth inhibition (GI)” value in assay [6], in assay [1] and in [2] was “Active” in each case. Besides, in [4], the “growth inhibition (GI)” value turned out to be 50%.
For the molecule `Oc1ccc2c(c1)CCc1cnn(-c3ccccc3)c1-2`, the “growth inhibition (GI)” value in assay [1] and in assay [2] was “inactive” in each case.
On to `COc1cc2c(cc1OC)C1=NN(c3ccc(F)cc3)C(=O)[C@H]1CC2`, for which the “growth inhibition (GI)” value in [1] and in assay [2] was “inactive” in each case.
Take `COc1cc2c(cc1OC)-c1nc(C)sc1CC2`: the “growth inhibition (GI)” value in [1] and in assay [2] was “inactive” in each case.
For `Oc1cc2ccc3c(c2cc1O)CCc1cnn(-c2ccc(F)cc2)c1-3`, the “growth inhibition (GI)” value in assay [7] is 50%. In assay [1], the “growth inhibition (GI)” value was “Active”. For the same molecule, in [8], the inhibition of growth at 10 µg/mL worked out at 50%. Besides, the “growth inhibition (GI)” value in [2] was “inactive”.
For `Oc1cc2c(cc1O)-c1[nH]ncc1CC2`, the “growth inhibition (GI)” value in assay [7] is 50%. Further, the “growth inhibition (GI)” value in [9] and in [1] was “Active” each time. Moreover, the Ratio in assay [10] is given as 1.14. Further, in [2], the “growth inhibition (GI)” value was “inactive”.
Turning to `C=CCNc1nc2c(s1)CCc1cc(OC)c(OC)cc1-2`, the “growth inhibition (GI)” value in [3] and in assay [1] was “Active” each time. The inhibition of growth at 25 µg/mL in assay [11] is 50%. Also, the “growth inhibition (GI)” value in assay [2] is “inactive”.
As to `Oc1cc2c(cc1O)-c1c(cnn1-c1ccccc1)CC2`, the “growth inhibition (GI)” value in assay [7] is reported as 50%. Besides, the “growth inhibition (GI)” value in assay [1] is “Active”. Moreover, in assay [2], the “growth inhibition (GI)” value is “inactive”.
Turning to `COc1cc2c(cc1OC)-c1c(cnn1[C@H]1O[C@H](COC(C)=O)[C@@H](OC(C)=O)[C@H](OC(C)=O)[C@H]1OC(C)=O)CC2`, the “growth inhibition (GI)” value in assay [1] and in assay [2] was “inactive” throughout.
For `COc1cc2c(cc1OC)C1=NNC(=O)[C@H]1CC2`, the “growth inhibition (GI)” value in assay [1] and in assay [2] was “inactive” each time.
Turning to `COc1cc2c(cc1OC)-c1c(cnn1S(=O)(=O)c1ccc(C)cc1)CC2`, the “growth inhibition (GI)” value in [1] and in assay [2] was “inactive” each time.
For the molecule `Oc1cc2ccc3c(c2cc1O)CCc1cn[nH]c1-3`, the “growth inhibition (GI)” value in assay [1] and in [2] was “inactive” throughout.
Consider `COc1cc2ccc3c(c2cc1OC)CCc1cnn(-c2ccc(F)cc2)c1-3`, for which the “growth inhibition (GI)” value in assay [1] and in assay [2] was “inactive” throughout.
`COc1cc2c(cc1OC)C1=NNC(=O)[C@@]1(C)CC2`: in assay [4], the “growth inhibition (GI)” value is listed as 50%. For the same molecule, the “growth inhibition (GI)” value in assay [1] was “Active”. The “growth inhibition (GI)” value in [2] was “inactive”.
For `COc1cc2ccc3c(c2cc1OC)CCc1cnoc1-3`, in assay [1], the “growth inhibition (GI)” value is “Active”. In addition, the “growth inhibition (GI)” value in assay [2] is “inactive”.
For `COc1cc2c(cc1OC)-c1[nH]ncc1CC2`, the inhibition of growth at 25 µg/mL in assay [11] came to 50%. Also, the inhibition of growth at 50 µg/mL in [12] came to 69%. The “growth inhibition (GI)” value in [1] is “Active”. Further, in [2], the “growth inhibition (GI)” value was “inactive”.
For `COc1cc2c(cc1OC)-c1c(cnn1[C@H]1O[C@H](CO)[C@@H](O)[C@H](O)[C@H]1O)CC2`, the “growth inhibition (GI)” value in assay [1] and in [2] was “inactive” in each case.
As for `COc1cc2c(cc1OC)-c1nocc1CC2`, the “growth inhibition (GI)” value in assay [1] and in [2] was “inactive” throughout.
With `COc1ccc(-n2ncc3c2-c2cc(OC)c(OC)cc2CC3)cc1`, the “growth inhibition (GI)” value in assay [5] and in assay [2] was “inactive” throughout. The “growth inhibition (GI)” value in assay [1] was “Active”.
As for `COc1cc2c(cc1OC)-c1nc(Nc3ccccc3)sc1CC2`, in assay [4], the “growth inhibition (GI)” value is 50%. Further, the “growth inhibition (GI)” value in assay [1] is “Active”. In addition, the “growth inhibition (GI)” value in [2] is “inactive”.
With `COc1cc2c(cc1OC)C1=NN(c3ccccc3)C(=O)[C@H]1CC2`, the “growth inhibition (GI)” value in assay [1] and in assay [2] was “inactive” throughout.
Consider `COc1ccc2c(c1)CC[C@@H]1C(=O)NN=C21`, for which the “growth inhibition (GI)” value in [4] was found to be 50%. Moreover, in assay [1], the “growth inhibition (GI)” value was “Active”. In addition, the “growth inhibition (GI)” value in [2] is “inactive”.
Regarding `Oc1ccc(-n2ncc3c2-c2cc(O)c(O)cc2CC3)cc1`, the “growth inhibition (GI)” value in assay [1] and in [2] was “inactive” throughout.
Turning to `COc1cc2c(cc1OC)-c1c(cnn1-c1ccccc1)CC2`, the “growth inhibition (GI)” value in [1] was “Active”. Further, the “growth inhibition (GI)” value in [2] is “inactive”.
Turning to `COc1ccc2c3c(ccc2c1)-c1c(cnn1[C@H]1O[C@H](COC(C)=O)[C@@H](OC(C)=O)[C@H](OC(C)=O)[C@H]1OC(C)=O)CC3`, the “growth inhibition (GI)” value in assay [7] came out at 50%. The “growth inhibition (GI)” value in assay [1] is “Active”. Besides, in assay [2], the “growth inhibition (GI)” value was “inactive”.
Consider `COc1cc2c(cc1OC)-c1oncc1CC2`, for which the “growth inhibition (GI)” value in [5] and in [2] was “inactive” each time. For the same molecule, the “growth inhibition (GI)” value in assay [1] was “Active”.
